According to ChEMBL document CHEMBL1137968, “Carbazates as potent inhibitors of hormone-sensitive lipase” (Bioorg Med Chem Lett, 2004):

Legend:
[1] = target: T1, Hormone-sensitive lipase (Homo sapiens) (UniProt Q05469); experiment: Inhibition of recombinant human hormone sensitive lipase (HSL); design: concentration or dose not given beside the values; settings: concentration not given here
T1 sequence (whole entry): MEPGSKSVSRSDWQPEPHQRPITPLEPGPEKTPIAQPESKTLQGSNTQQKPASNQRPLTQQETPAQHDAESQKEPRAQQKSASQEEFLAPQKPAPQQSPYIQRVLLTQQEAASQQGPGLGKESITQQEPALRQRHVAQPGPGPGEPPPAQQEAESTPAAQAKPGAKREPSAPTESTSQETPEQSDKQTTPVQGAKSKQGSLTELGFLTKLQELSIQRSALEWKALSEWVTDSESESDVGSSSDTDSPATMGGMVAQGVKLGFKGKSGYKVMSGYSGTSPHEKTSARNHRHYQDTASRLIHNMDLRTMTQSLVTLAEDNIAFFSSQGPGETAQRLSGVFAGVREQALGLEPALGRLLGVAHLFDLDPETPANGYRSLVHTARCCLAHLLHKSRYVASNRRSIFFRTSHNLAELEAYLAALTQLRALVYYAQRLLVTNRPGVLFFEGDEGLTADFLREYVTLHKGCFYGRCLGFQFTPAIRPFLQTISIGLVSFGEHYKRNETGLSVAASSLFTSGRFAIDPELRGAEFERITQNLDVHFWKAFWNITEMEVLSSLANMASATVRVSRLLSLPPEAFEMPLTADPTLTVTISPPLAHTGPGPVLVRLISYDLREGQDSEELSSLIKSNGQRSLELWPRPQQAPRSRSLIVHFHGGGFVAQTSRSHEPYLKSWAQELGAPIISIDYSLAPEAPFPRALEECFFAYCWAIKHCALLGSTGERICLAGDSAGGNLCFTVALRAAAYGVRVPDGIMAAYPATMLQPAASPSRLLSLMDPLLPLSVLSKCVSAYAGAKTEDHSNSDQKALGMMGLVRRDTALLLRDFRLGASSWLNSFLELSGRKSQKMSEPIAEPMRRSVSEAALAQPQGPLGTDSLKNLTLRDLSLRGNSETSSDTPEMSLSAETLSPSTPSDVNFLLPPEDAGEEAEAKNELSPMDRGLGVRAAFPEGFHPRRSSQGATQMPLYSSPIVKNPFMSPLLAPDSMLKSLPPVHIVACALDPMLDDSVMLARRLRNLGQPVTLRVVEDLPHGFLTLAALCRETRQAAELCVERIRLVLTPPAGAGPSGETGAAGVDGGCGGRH
Procedure, shortened: (§1)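 Purified recombinant human HSL (specific activity 2.6 U/mg protein) with triolein substrate. Activity measured at 37 °C as ³H-oleic acid release over time from a ³H-trioleoylglycerol emulsion stabilized with phospholipids. Bovine serum albumin served as fatty acid acceptor.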

Hormone-sensitive lipase = target: T2, Hormone-sensitive lipase (Homo sapiens, UniProt Q05469); experiment: Inhibition of human recombinant hormone sensitive lipase.; procedure, shortened: as §1
T2 sequence (Q05469 whole entry): T1 sequence (whole entry)

Row | Structure (SMILES) | inhibition [1] | IC50 (Hormone-sensitive lipase)
1 | O=C(NN1CCOCC1)Oc1ccc(NC(=O)C2CCCCC2)cc1 | 99% | 10 nM
2 | COc1ccccc1OC(=O)NN1CCc2ccccc2C1 | 76% | –
3 | O=C(NN1CCc2ccccc2C1)Oc1c(Cl)cccc1Cl | 3% | –
4 | O=C(NN1CCOCC1)Oc1ccc(Cl)cc1 | 99% | 184 nM
5 | O=C(NN1CCc2ccccc2C1)OCc1ccccc1 | 4% | –
6 | COC(=O)Cc1ccc(OC(=O)NN2CCOCC2)cc1 | 95% | 716 nM
7 | CN(C(=O)Oc1ccc(Cl)cc1)N1CCc2ccccc2C1 | 2% | –
8 | CC(C)(C)OC(=O)Nc1ccc(OC(=O)NN2CCc3ccccc3C2)cc1 | 98% | –
9 | CC1c2ccccc2CCN1NC(=O)Oc1ccc(Cl)cc1 (stereo unspecified) | 91% | 32 nM
10 | CN1CCN(NC(=O)Oc2ccc(Cl)cc2)CC1 | 98% | 515 nM
11 | CC(=O)Nc1ccc(OC(=O)NN2CCOCC2)cc1 | 20% | –
12 | CC(C)(C)CC(=O)Nc1ccc(OC(=O)NN2CCOCC2)cc1 | 99% | 47 nM
13 | O=C(NN1CCc2ccccc2C1)Oc1ccc(C(=O)c2ccccc2)cc1 | 21% | –
14 | CC(=O)Nc1ccc(OC(=O)NN2CCc3ccccc3C2)cc1 | 7% | –
15 | CCOC(=O)NN1CCc2ccccc2C1 | 9% | –
16 | O=C(Cc1ccc(OC(=O)NN2CCOCC2)cc1)OCc1ccccc1 | 100% | 5 nM
17 | O=C(NN1CCc2ccccc2C1)Oc1ccccc1 | – | 205 nM
18 | COC(=O)c1ccc(OC(=O)NN2CCc3ccccc3C2)cc1 | 57% | –
19 | COc1ccc(OC(=O)NN2CCc3ccccc3C2)cc1 | 97% | –
20 | O=C(NN1CCc2ccccc2C1)Oc1ccc(Cc2ccccc2)cc1 | 97% | 97 nM
21 | CC1Cc2ccccc2CN1NC(=O)Oc1ccc(Cl)cc1 (stereo unspecified) | 99% | 35 nM
22 | O=C(NN1CCCCC1)Oc1ccc(Cl)cc1 | 99% | –
23 | CCOC(=O)Cc1ccc(OC(=O)NN2CCOCC2)cc1 | 99% | 138 nM
24 | O=C(NN1CCCC1)Oc1ccc(Cl)cc1 | 100% | 24 nM
25 | CCCC(=O)Nc1ccc(OC(=O)NN2CCOCC2)cc1 | 84% | 3200 nM
26 | O=C(NN1CCc2ccccc2C1)Oc1ccc(Cl)cc1 | 98% | –
27 | CC(C)(C)C1CCC(C(=O)Nc2ccc(OC(=O)NN3CCOCC3)cc2)CC1 (stereo unspecified) | 100% | 1 nM
28 | CC(C)(C)OC(=O)NN1CCc2ccccc2C1 | 8% | –
